ChEMBL document CHEMBL4411269, “Required Immunoproteasome Subunit Inhibition Profile for Anti-Inflammatory Efficacy and Clinical Candidate KZR-616 ((2 S,3 R)- N-(( S)-3-(Cyclopent-1-en-1-yl)-1-(( R)-2-methyloxiran-2-yl)-1-oxopropan-2-yl)-3-hydroxy-3-(4-methoxyphenyl)-2-(( S)-2-(2-morpholinoacetamido)propanamido)propenamide)” (J Med Chem, 2018)
The source made the active and inactive calls. The rule behind the calls is not given here.

How the values were obtained:
[1] = biological target: T1, Proteasome subunit beta type-8 (Homo sapiens, UniProt P28062); test: Inhibition of LMP7 in human MOLT4 cells by ELISA; format: cell-based
T1 sequence (P28062 whole entry): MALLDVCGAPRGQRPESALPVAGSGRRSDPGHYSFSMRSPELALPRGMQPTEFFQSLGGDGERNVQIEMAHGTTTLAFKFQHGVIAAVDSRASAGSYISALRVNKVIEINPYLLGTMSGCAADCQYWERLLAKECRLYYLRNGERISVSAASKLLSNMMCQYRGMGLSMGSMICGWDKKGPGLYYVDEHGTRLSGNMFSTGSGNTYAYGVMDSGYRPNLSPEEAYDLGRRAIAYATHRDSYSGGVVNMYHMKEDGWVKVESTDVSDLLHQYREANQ

[2] = biological target: Proteasome subunit beta type-2 (Mus musculus, UniProt Q9R1P3); test: Inhibition of 20S proteosome beta 2 in mouse A20 cells by ELISA; format: cell-based
Sequence of Proteasome subunit beta type-2 (Q9R1P3 whole entry): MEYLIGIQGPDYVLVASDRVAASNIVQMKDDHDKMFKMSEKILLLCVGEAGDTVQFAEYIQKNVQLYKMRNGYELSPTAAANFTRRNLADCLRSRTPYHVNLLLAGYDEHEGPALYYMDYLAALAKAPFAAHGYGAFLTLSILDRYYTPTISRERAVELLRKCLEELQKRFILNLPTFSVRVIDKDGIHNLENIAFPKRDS

[3] = Selectivity ratio of IC50 for MECL1 in mouse A20 cells to IC50 for MECL1 in human MOLT4 cells; format: cell-based
PBMC [4] = test: Antiinflammatory activity in human PBMC assessed as reduction in LPS-stimulated IL-6 expression at 250 nM preincubated for 1 hr followed by LPS stimulation measured after 24 hrs by ELISA; format: functional, cell-based
Method in brief: (§1)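 Cryopreserved healthy-donor PBMC in RPMI 1640 with 5% heat-inactivated FBS, 250 000 cells/well. Compound (0.1% DMSO final) for 1 h at 37 °C, 5% CO2, then 4 washes with medium. Stimulated with 1 μg/mL LPS for 24 h; supernatant TNFα, IL-6 and IL-12/23p40 by electrochemiluminescent immunoassay. Mean level relative to DMSO controls, n = 6.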

PBMC [5] = test: Antiinflammatory activity in human PBMC assessed as reduction in LPS-stimulated p40 subunit of […] expression at 250 nM preincubated for 1 hr followed by LPS stimulation measured after 24 hrs by ELISA; format: functional, cell-based; method in brief: as §1
PBMC [6] = test: Antiinflammatory activity in human PBMC assessed as reduction in anti-CD3/CD28 antibody-stimulated TNF-alpha expression at 250 nM preincubated for 1 hr followed by anti-CD3/CD28 antibody stimulation measured after 24 hrs by ELISA; format: functional, cell-based
Method in brief: (§2)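 Healthy-donor PBMC, thawed from cryopreservation, 250 000 cells/well in RPMI 1640/5% FBS. Pretreated 1 h at 37 °C with compound alone or combined (0.1% DMSO final), washed 4 times, then stimulated 24 h with anti-CD3 and anti-CD28 antibodies. TNFα and IFNγ in supernatants by electrochemiluminescent ELISA; expressed relative to DMSO-treated controls (n = 6).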

PBMC [7] = test: Antiinflammatory activity in human PBMC assessed as reduction in anti-CD3/CD28 antibody-stimulated IFN-gamma expression at 250 nM preincubated for 1 hr followed by anti-CD3/CD28 antibody stimulation measured after 24 hrs by ELISA; format: functional, cell-based; method in brief: as §2
Mus musculus [8] = organism: Mus musculus; test: Selectivity ratio of IC50 for proteosome beta 5 in mouse A20 cells to IC50 for LMP7 in mouse A20 cells; format: cell-based
Method in brief: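 Mouse A20 B-cell lymphoma cell lysate (1 mg/mL, hypotonic 20 mM Tris pH 8, 5 mM EDTA) treated with serially diluted compound for 1 h at 25 °C. Then 5 μM biotinylated active-site probe for 2 h at 25 °C, guanidine denaturation and streptavidin bead capture. Subunit-specific antibody and HRP chemiluminescence, signal normalized to protein, IC50 from percent activity versus DMSO controls.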

[9] = Half life in Balb/c mouse at 2 mg/kg, iv; format: ADME, organism-based; conditions: in vivo
Method in brief: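 Female BALB/c mice aged 7−8 weeks, given 2 mg/kg iv in 25% PEG300/WFI. Cardiac blood taken at 2, 5, 10, 20, 30, 60 and 120 min postdose into sodium heparin and processed to plasma (n = 3/time point). Proteins precipitated with acetonitrile; drug measured by LC−MS/MS. Noncompartmental analysis of mean concentrations at nominal times and target doses.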

PBMC [10] = test: Antiinflammatory activity in human PBMC assessed as reduction in anti-CD3/CD28 antibody-stimulated IFN-gamma expression at 125 nM preincubated for 1 hr followed by anti-CD3/CD28 antibody stimulation measured after 24 hrs by ELISA; format: functional, cell-based; method in brief: as §2
Mus musculus [11] = test: In vivo inhibition of MECL-1 in Balb/c mouse splenocytes at 20 mg/kg, iv followed by dosing repeat on day 6, 8, 11, 13 and 15 and measured on 1 hr post last dose; format: functional, organism-based
Method in brief: (§3)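 BALB/c mice dosed iv bolus in 10% sulfobutyl ether−β-cyclodextrin/10 mM sodium citrate pH 3.5; tissues taken 1 h after administration. Splenocytes strained and red cells lysed; kidney frozen, then bead-homogenized. Hypotonic lysate (20 mM Tris pH 8, 5 mM EDTA) at 1 mg/mL (spleen) or 5 mg/mL (kidney) run in the ProCISE active-site ELISA. Background-subtracted, protein-normalized activity relative to vehicle animals; n = 3.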

Mus musculus [12] = test: In vivo inhibition of LMP7 in Balb/c mouse splenocytes at 20 mg/kg, iv followed by dosing repeat on day 6, 8, 11, 13 and 15 and co-treated with 5 mg/kg, iv KZR-504 and measured on 1 hr post last dose; format: functional, organism-based; method in brief: as §3
Mus musculus [13] = test: Antiarthritic activity in type 2 collagen antibody/LPS induced Balb/c mouse assessed as reduction in disease burden at 20 mg/kg, iv followed by dosing repeat on day 6, 8, 11, 13 and 15 and co-treated with 5 mg/kg, iv KZR-504 and measured until day 18; format: functional, organism-based
Method in brief: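 CAIA in 7−8 week old female BALB/c mice on breeder chow. Induced with 1.75 mg of a 5-antibody anti-type II collagen cocktail iv on day 0, then 25 μg LPS ip on day 3. Dosed as single iv boluses in 10% (w/v) sulfobutyl ether−β-cyclodextrin/10 mM sodium citrate (pH 3.5); vehicle-treated group included.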

[14] = biological target: T2, Proteasome subunit beta type-9 (Homo sapiens) (UniProt P28065); test: Inhibition of LMP2 in human PBMC at 125 nM by ELISA
T2 sequence (whole entry): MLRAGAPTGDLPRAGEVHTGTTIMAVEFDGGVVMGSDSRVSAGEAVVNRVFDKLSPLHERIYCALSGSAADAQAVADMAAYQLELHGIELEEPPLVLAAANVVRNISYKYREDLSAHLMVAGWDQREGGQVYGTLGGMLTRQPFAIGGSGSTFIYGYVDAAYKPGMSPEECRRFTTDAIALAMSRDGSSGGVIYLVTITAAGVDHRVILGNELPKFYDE

[15] = biological target: T3, Proteasome subunit beta type-8 (Homo sapiens) (UniProt P28062); test: Inhibition of LMP7 in human PBMC at 125 nM in presence of KZR-504 by ELISA
T3 sequence (whole entry): T1 sequence (P28062 whole entry)
Method in brief: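 Cryopreserved healthy-donor human PBMC in RPMI 1640 with 5% heat-inactivated FBS, exposed to compound (0.1% DMSO final) for 1 h at 37 °C, 5% CO2, then washed. Subunit-specific active-site occupancy read by ProCISE: biotinylated active-site probe binding, denaturation, streptavidin capture, subunit-specific antibody and HRP chemiluminescence. Signal normalized to protein and expressed relative to DMSO controls.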

[16] = biological target: T2, Proteasome subunit beta type-9 (Homo sapiens); test: Inhibition of LMP2 in human PBMC at 125 nM in presence of KZR-504 by ELISA

Row | Structure (SMILES) | IC50 [1] [nM] | IC50 [2] [nM] | Ratio IC50 [3] | Activity (PBMC [4]) | Activity (PBMC [5]) | Activity (PBMC [6]) | Activity (PBMC [7]) | Ratio IC50 (Mus musculus [8]) | half-life [9] [min] | Activity (PBMC [10]) | inhibition (Mus musculus [11]) | inhibition (Mus musculus [12]) | Activity (Mus musculus [13]) | inhibition [14] | inhibition [15] | inhibition [16]
1 | Cc1ccc(CC[C@H](NC(=O)[C@H](Cc2ccccc2)NC(=O)[C@H](CC(C)C)NC(=O)CN2CCCCCC2)C(=O)[C@@]2(C)CO2)cc1 | 346 | 573 | 4 | inactive | inactive | inactive | inactive | – | – | – | – | – | – | – | – | –
2 | COc1ccc([C@@H](O)[C@H](NC(=O)[C@H](C)NC(=O)CN2CCOCC2)C(=O)N[C@@H](CC2=CCCC2)C(=O)[C@@]2(C)CO2)cc1 [ZETOMIPZOMIB] | 39 | 857 | – | Active | Active | Active | Active | – | – | – | – | – | – | – | – | –
3 | COc1ccc(C[C@H](NC(=O)[C@@H](C)NC(=O)[C@H]2CC[C@H](O)CC2)C(=O)N[C@@H](CC2=CCCC2)C(=O)[C@@]2(C)CO2)cc1 | – | – | – | – | – | – | – | 7 | < 7 | Active | Active | Active | Active | Active | Active | Active
